Measured values: ChEMBL document CHEMBL1165965, “Synthesis and structure-activity relationships of 1,2,3,4-tetrahydropyrido[2,3-b]pyrazines as potent and selective inhibitors of the anaplastic lymphoma kinase” (Bioorg Med Chem, 2010)

Experiments:
[1] = molecular target: Citron Rho-interacting kinase (Homo sapiens) (UniProt O14578); assay: Inhibition of CIT at 1 uM
[2] = molecular target: Receptor-type tyrosine-protein kinase FLT3 (Homo sapiens) (UniProt P36888); assay: Inhibition of FLT3 at 1 uM
Outline: (§1)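 Single-concentration screen on the Ambit KINOMEscan platform, run against a panel of 250–400 kinases. Per-kinase inhibition was also summarized as S(90), the fraction of kinases inhibited by more than 90%.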

[3] = molecular target: T1, Serine/threonine-protein kinase DCLK2 (Homo sapiens) (UniProt Q8N568); assay: Inhibition of DCAMKL2 at 1 uM
T1 sequence (whole entry): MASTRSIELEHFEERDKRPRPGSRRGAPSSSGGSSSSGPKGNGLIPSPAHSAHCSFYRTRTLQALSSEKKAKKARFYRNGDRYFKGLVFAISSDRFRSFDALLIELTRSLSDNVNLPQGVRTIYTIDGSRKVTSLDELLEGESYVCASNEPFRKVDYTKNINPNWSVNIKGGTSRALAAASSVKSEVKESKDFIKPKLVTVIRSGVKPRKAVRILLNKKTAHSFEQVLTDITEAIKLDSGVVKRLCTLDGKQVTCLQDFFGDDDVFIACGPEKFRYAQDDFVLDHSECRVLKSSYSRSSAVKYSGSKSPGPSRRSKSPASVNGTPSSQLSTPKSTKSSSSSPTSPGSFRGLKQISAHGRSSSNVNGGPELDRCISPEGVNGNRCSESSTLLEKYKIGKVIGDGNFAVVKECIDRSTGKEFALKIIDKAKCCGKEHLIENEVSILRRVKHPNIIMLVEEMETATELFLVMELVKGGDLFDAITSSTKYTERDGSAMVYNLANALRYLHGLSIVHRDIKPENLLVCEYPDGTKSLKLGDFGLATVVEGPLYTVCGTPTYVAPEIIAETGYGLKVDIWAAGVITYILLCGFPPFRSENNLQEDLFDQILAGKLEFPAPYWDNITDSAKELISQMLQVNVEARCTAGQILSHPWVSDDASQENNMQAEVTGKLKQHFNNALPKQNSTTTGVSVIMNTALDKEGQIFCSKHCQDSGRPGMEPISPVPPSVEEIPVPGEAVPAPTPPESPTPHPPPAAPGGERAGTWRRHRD

[4] = molecular target: T2, Tyrosine-protein kinase JAK3 (Homo sapiens) (UniProt P52333); assay: Inhibition of JAK3 JH1 catalytic domain at 1 uM; outline: as §1
T2 sequence (whole entry): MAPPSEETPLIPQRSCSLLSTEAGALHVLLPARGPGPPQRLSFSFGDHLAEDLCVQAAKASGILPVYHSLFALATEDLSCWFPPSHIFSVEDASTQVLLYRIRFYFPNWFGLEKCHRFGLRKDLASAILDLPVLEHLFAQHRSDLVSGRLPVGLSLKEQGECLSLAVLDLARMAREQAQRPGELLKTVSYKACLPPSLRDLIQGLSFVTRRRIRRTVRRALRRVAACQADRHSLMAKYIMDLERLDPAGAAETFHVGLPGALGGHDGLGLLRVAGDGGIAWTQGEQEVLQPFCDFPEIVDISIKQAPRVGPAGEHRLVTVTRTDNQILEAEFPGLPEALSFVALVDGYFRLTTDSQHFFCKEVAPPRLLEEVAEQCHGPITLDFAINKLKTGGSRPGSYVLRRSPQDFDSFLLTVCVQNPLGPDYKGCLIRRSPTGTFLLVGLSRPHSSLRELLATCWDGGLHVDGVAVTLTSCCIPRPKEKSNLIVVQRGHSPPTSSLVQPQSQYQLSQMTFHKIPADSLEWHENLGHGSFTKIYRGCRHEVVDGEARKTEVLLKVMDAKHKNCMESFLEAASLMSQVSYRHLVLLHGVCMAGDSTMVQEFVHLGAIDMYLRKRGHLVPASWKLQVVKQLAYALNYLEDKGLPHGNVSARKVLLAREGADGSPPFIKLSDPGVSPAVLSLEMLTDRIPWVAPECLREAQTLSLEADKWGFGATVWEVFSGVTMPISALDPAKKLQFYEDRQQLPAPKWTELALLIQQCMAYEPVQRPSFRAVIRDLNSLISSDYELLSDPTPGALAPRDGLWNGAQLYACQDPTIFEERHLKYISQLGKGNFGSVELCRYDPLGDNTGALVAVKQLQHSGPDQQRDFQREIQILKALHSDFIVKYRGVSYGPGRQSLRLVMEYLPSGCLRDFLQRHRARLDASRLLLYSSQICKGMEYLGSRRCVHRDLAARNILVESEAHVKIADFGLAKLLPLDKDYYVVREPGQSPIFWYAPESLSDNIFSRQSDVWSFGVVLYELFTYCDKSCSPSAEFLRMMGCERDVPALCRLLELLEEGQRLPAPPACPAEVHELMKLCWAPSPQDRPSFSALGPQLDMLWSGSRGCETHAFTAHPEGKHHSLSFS

[5] = molecular target: Serine/threonine-protein kinase SBK1 (Homo sapiens) (UniProt Q52WX2); assay: Inhibition of SBK1 at 1 uM
[6] = molecular target: Mitogen-activated protein kinase 9 (Homo sapiens) (UniProt P45984); assay: Inhibition of JNK2 at 1 uM; outline: as §1
[7] = tested on: Tyrosine-protein kinase ABL1 (Homo sapiens), P00519 [F317L]; assay: Inhibition of ABL1 F317L mutant at 1 uM
[8] = tested on: Phosphatidylinositol 4,5-bisphosphate 3-kinase catalytic subunit alpha isoform (Homo sapiens), P42336 [M1043I]; assay: Inhibition of PIK3CA M1043I mutant at 1 uM
[9] = molecular target: Rho-associated protein kinase 2 (Homo sapiens) (UniProt O75116); assay: Inhibition of ROCK2 at 1 uM
[10] = molecular target: T3, Megakaryocyte-associated tyrosine-protein kinase (Homo sapiens) (UniProt P42679); assay: Inhibition of CTK at 1 uM
T3 sequence (whole entry): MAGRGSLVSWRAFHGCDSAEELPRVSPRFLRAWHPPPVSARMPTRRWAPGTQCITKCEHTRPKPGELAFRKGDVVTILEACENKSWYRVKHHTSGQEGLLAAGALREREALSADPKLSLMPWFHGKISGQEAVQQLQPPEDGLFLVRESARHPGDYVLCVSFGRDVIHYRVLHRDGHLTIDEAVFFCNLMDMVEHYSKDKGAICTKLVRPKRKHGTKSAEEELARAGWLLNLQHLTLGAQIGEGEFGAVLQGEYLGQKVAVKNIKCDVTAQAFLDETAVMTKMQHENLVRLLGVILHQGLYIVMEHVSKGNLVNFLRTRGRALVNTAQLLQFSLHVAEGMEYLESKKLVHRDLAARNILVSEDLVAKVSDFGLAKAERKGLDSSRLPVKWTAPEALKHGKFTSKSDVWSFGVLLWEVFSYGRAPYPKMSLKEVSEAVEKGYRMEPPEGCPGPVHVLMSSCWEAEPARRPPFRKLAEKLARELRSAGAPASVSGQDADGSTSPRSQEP

[11] = molecular target: Angiopoietin-1 receptor (Homo sapiens) (UniProt Q02763); assay: Inhibition of TIE2 at 1 uM
[12] = tested on: Mast/stem cell growth factor receptor Kit (Homo sapiens), P10721 [L576P]; assay: Inhibition of KIT L576P mutant at 1 uM
Mast/stem cell growth factor receptor Kit (Homo sapiens), P10721 [L576P], sequence (P10721 whole entry L576P): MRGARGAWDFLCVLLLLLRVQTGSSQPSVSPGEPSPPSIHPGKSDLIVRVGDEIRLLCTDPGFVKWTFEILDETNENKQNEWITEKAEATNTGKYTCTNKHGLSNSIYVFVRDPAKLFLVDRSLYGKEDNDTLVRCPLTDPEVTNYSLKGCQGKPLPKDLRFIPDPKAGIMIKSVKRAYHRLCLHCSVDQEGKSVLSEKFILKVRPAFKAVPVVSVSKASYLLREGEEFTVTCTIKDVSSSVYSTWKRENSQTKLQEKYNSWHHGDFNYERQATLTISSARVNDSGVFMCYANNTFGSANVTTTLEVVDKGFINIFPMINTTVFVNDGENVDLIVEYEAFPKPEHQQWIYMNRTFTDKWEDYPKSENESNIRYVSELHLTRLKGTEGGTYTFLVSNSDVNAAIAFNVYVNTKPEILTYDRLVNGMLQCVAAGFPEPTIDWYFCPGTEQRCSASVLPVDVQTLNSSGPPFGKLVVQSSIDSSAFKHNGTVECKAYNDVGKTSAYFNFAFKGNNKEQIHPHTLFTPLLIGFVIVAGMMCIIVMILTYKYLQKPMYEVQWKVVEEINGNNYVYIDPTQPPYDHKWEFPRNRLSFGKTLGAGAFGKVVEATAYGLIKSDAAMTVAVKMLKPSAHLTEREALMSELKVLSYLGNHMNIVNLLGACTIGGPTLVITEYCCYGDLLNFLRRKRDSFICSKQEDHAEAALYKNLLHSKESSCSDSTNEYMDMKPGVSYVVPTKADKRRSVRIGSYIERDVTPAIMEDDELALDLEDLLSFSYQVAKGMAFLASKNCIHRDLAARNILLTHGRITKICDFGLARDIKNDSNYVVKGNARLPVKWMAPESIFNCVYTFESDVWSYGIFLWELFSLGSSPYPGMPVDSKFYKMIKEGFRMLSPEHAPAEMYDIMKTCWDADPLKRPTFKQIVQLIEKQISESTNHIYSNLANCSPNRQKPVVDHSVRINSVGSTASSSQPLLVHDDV

Phosphatidylinositol 4,5-bisphosphate 3-kinase catalytic subunit alpha isoform (Homo sapiens), P42336 [M1043I], sequence (P42336 whole entry M1043I, canonical isoform): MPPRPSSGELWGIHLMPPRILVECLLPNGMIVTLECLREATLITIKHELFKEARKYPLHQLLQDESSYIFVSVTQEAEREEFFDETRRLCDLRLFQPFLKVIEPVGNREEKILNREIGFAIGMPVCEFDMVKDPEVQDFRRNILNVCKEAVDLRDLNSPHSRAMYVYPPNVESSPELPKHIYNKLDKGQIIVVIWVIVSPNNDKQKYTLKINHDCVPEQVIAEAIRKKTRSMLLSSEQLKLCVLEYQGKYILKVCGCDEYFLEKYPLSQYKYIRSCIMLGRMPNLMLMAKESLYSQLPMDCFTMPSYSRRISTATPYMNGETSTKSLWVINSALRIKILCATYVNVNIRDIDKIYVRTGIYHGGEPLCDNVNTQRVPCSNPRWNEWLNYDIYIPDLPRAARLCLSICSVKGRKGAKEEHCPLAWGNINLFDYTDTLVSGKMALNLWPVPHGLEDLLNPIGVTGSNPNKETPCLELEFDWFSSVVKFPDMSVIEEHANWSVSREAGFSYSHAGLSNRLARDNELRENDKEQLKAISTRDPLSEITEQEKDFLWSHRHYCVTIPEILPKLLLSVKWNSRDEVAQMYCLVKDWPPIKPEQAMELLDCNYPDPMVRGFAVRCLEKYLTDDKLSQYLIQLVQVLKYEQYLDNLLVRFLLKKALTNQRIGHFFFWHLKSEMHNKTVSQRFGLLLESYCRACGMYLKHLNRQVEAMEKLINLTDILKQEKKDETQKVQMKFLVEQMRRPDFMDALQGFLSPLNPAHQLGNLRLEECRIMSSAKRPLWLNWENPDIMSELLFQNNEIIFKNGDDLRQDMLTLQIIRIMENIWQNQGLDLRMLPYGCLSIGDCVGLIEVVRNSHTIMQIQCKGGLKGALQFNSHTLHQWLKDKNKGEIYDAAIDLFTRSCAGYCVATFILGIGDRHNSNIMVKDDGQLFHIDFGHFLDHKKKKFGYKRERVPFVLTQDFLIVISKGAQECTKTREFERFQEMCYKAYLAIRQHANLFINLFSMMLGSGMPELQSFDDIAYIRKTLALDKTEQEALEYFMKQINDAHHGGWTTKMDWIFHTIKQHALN
Mitogen-activated protein kinase 9 (Homo sapiens), sequence (P45984 whole entry, looked up): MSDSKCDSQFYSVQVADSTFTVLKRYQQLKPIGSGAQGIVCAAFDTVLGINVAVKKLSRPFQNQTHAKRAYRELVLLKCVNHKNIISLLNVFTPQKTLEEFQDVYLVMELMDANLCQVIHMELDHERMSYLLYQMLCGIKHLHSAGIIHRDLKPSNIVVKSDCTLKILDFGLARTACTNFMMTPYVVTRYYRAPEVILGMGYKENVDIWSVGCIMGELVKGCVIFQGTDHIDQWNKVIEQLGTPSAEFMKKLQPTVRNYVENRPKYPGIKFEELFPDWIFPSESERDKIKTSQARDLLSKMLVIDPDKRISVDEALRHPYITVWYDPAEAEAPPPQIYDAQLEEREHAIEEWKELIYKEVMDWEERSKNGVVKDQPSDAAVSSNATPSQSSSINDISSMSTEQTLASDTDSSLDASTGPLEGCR
Serine/threonine-protein kinase SBK1 (Homo sapiens), sequence (Q52WX2 whole entry): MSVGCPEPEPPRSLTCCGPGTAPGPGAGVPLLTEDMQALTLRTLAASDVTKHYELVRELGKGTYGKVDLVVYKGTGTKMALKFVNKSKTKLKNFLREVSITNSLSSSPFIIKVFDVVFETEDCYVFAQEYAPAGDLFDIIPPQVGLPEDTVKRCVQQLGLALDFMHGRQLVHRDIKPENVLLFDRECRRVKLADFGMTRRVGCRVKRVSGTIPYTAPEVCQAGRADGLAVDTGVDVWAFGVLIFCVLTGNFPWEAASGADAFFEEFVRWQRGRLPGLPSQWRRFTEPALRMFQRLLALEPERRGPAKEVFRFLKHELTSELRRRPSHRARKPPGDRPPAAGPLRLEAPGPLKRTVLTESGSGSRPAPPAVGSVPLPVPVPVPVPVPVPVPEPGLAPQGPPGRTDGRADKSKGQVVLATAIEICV
Angiopoietin-1 receptor (Homo sapiens), sequence (Q02763 whole entry): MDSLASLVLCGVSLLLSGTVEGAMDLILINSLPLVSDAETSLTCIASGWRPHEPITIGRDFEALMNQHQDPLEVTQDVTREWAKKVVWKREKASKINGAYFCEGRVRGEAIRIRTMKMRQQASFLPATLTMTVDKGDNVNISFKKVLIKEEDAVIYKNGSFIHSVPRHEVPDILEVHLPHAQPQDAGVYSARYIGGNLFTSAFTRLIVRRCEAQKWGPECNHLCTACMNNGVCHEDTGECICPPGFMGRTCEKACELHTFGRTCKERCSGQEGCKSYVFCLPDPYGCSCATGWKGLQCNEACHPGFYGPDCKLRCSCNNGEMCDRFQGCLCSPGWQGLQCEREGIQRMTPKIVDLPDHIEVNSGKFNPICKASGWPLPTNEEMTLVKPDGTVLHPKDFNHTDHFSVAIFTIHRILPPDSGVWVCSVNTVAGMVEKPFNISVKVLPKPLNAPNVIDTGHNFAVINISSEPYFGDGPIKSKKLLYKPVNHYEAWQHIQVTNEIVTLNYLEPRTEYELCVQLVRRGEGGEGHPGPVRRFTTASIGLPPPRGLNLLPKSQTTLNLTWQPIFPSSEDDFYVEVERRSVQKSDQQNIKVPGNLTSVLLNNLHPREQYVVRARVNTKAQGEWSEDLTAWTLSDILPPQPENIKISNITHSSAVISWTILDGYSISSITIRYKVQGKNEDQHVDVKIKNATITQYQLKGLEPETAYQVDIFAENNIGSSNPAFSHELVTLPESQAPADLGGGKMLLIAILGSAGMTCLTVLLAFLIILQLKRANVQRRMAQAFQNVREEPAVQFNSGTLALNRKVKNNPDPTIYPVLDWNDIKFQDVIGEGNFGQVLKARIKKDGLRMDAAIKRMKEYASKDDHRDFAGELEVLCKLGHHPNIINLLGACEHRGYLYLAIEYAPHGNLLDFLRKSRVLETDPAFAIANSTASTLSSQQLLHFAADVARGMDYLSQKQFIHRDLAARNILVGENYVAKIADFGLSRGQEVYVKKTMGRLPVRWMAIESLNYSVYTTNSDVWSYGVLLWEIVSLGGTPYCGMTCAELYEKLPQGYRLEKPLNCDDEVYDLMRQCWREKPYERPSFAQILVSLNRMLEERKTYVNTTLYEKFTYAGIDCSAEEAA
Receptor-type tyrosine-protein kinase FLT3 (Homo sapiens), sequence (P36888 whole entry): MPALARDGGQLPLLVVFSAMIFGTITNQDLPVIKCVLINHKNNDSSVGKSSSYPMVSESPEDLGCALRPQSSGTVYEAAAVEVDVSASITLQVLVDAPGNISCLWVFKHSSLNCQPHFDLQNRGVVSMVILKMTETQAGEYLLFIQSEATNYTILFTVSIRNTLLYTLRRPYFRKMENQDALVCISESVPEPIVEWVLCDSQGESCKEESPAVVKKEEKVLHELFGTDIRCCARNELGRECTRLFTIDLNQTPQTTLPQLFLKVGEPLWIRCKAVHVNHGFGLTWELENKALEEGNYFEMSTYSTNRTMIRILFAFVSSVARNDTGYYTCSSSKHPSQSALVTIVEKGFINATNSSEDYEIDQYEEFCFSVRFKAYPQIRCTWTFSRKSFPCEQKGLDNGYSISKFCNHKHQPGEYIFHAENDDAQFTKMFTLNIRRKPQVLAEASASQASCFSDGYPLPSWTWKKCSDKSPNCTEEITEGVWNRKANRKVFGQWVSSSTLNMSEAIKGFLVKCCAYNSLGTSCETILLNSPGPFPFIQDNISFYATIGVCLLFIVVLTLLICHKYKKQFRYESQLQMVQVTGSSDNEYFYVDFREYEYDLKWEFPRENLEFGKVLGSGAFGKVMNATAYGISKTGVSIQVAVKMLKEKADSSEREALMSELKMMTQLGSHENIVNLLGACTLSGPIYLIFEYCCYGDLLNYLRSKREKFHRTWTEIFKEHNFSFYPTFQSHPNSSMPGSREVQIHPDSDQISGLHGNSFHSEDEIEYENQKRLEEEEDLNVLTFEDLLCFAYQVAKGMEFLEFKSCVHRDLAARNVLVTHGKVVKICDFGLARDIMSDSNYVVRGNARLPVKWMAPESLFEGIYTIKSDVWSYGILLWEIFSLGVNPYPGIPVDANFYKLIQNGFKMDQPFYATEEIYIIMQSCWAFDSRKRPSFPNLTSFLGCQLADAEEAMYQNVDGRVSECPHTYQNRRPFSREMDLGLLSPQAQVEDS

Structure (SMILES) | inhibition [1] [%] | inhibition [2] [%] | inhibition [3] [%] | inhibition [4] [%] | inhibition [5] [%] | inhibition [6] [%] | inhibition [7] [%] | inhibition [8] [%] | inhibition [9] [%] | inhibition [10] [%] | inhibition [11] [%] | inhibition [12] [%]
O=C(O)c1ccc(-c2cnc3c(c2)N(Cc2cc(Cl)ccc2C(F)(F)F)CCN3)cc1 | – | < 50 | – | < 50 | – | < 50 | < 50 | – | – | – | < 50 | –
O=C(c1ccc(-c2cnc3c(c2)N(Cc2cc(Cl)ccc2C(F)(F)F)CCN3)cc1)N1CCC(N2CCCC2)CC1 | – | 99.3 | – | 98.7 | – | < 50 | – | – | – | < 50 | < 50 | –
COC1CCN(C(=O)c2ccc(-c3cnc4c(c3)N(Cc3cc(Cl)ccc3C(F)(F)F)CCN4)cc2)CC1 | – | 80.7 | – | 93.2 | – | < 50 | – | – | – | < 50 | < 50 | –
CN1CCN(c2ccc(-c3cnc4c(c3)N(Cc3cc(F)ccc3F)CCN4)cn2)CC1 | < 50 | 64 | < 50 | 86.4 | < 50 | < 50 | < 50 | < 50 | < 50 | < 50 | < 50 | 75
CN1CCN(c2ccc(-c3cnc4c(c3)N(Cc3c(F)ccc(F)c3Cl)CCN4)cn2)CC1 | < 50 | < 50 | < 50 | 83 | < 50 | < 50 | 77 | < 50 | < 50 | < 50 | < 50 | 73
CN1CCN(c2ccc(-c3cnc4c(c3)N(Cc3cc(Cl)ccc3Cl)CCN4)cn2)CC1 | < 50 | 90 | < 50 | 73 | < 50 | < 50 | < 50 | < 50 | < 50 | < 50 | < 50 | 98

Second part, the compound after the results:

inhibition [1] [%] | inhibition [2] [%] | inhibition [3] [%] | inhibition [4] [%] | inhibition [5] [%] | inhibition [6] [%] | inhibition [7] [%] | inhibition [8] [%] | inhibition [9] [%] | inhibition [10] [%] | inhibition [11] [%] | inhibition [12] [%] | Structure (SMILES)
< 50 | 88 | < 50 | 75 | < 50 | < 50 | < 50 | < 50 | < 50 | < 50 | < 50 | 80 | CN1CCN(c2ccc(-c3cnc4c(c3)N(Cc3cc(Cl)ccc3C(F)(F)F)CCN4)cn2)CC1
< 50 | 95 | 96 | 88 | < 50 | < 50 | < 50 | < 50 | 76 | < 50 | < 50 | 99 | FC(F)(F)c1ccc(Cl)cc1CN1CCNc2ncc(-c3ccnc(N4CCNCC4)c3)cc21
< 50 | 83 | < 50 | 88 | < 50 | < 50 | < 50 | < 50 | < 50 | < 50 | < 50 | 90 | CC(=O)N1CCN(c2cc(-c3cnc4c(c3)N(Cc3cc(Cl)ccc3C(F)(F)F)CCN4)ccn2)CC1
– | < 50 | – | 79.3 | – | < 50 | – | – | – | < 50 | < 50 | – | O=C(c1ccc(-c2cnc3c(c2)N(Cc2cc(Cl)ccc2C(F)(F)F)CCN3)cc1)N1CCCCC1
